We go through 16 compounds from ChEMBL document CHEMBL1125192, “Analogues of the 5-HT1A serotonin antagonist 1-(2-methoxyphenyl)-4-[4-(2-phthalimido)butyl]piperazine with reduced alpha 1-adrenergic affinity” (J Med Chem, 1991).

Bounds are passed on as bounds.

The target in experiment [1] is T1, Adrenergic receptor alpha-1 (Rattus norvegicus, UniProt P15823+P23944+P43140).
T1 sequence (P15823 whole entry): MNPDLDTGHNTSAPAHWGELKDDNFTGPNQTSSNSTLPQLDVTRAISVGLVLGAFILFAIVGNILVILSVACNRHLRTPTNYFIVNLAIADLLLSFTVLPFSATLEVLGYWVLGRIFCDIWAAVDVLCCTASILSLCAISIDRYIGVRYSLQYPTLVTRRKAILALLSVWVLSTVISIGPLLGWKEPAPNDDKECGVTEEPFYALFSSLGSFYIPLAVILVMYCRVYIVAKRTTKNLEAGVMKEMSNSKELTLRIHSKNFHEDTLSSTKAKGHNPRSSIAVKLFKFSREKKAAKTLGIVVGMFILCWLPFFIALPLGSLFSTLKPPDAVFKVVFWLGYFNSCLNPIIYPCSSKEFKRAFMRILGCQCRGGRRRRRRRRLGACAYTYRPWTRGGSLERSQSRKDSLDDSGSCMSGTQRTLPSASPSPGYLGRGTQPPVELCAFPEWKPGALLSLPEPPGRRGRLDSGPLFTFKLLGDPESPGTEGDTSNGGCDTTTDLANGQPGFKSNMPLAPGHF
T1 sequence (P23944 whole entry): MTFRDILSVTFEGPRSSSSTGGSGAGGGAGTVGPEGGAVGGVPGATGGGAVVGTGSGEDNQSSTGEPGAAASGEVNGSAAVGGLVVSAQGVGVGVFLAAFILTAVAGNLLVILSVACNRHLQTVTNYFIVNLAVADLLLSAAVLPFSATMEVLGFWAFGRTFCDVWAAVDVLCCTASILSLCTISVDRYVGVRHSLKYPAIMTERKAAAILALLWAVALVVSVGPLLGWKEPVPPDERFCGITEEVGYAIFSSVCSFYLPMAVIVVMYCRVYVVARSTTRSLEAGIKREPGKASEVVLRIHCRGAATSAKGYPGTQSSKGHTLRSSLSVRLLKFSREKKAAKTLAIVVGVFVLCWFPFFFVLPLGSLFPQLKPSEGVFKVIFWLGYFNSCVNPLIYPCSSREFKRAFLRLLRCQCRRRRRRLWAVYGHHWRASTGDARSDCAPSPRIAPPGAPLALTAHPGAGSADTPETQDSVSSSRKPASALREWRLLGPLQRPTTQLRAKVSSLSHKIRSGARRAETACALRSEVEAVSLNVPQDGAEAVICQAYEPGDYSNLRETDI
T1 sequence (P43140 whole entry): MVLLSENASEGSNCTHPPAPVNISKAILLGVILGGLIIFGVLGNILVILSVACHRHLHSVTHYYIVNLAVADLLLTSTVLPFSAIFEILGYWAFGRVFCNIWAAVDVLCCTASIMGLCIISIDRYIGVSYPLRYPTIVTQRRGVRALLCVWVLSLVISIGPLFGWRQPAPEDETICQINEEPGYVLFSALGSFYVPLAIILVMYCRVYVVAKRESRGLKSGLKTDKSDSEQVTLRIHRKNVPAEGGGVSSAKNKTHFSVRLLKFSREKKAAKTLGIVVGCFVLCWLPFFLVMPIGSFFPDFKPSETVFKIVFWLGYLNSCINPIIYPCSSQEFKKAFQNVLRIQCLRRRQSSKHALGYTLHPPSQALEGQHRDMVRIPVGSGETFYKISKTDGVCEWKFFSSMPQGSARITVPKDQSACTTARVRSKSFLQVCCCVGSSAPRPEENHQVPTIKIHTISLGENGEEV
The experiment in a line: Binding affinity towards alpha-1 adrenergic receptor of rat frontal cortex using [3H]- WB- 4101 as a radioligand. Type of experiment: tissue-based.

The target of experiment [2] is Serotonin 1a (5-HT1a) receptor/Adrenergic receptor alpha-1 (Rattus norvegicus) (UniProt P15823+P23944+P43140+P19327). As to the kind of experiment: Ratio of Ki value for alpha-1 receptor to that of 5-HT1A receptor. Type of experiment: protein assay. In a few lines:
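Ratio of two radioligand binding Ki values. 5-HT1A binding used 0.1 nM [3H]-8-OH-DPAT with rat hippocampal homogenate (6 mg), and 10 μM 8-OH-DPAT defined nonspecific binding. α1-adrenergic binding used 1.0 nM [3H]WB4101 plus 100 nM 8-OH-DPAT with rat frontal cortex (10 mg), and 1 μM prazosin defined nonspecific binding.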

The target of experiment [3] is T2, 5-hydroxytryptamine receptor 1A (Rattus norvegicus, UniProt P19327).
T2 sequence (P19327 whole entry): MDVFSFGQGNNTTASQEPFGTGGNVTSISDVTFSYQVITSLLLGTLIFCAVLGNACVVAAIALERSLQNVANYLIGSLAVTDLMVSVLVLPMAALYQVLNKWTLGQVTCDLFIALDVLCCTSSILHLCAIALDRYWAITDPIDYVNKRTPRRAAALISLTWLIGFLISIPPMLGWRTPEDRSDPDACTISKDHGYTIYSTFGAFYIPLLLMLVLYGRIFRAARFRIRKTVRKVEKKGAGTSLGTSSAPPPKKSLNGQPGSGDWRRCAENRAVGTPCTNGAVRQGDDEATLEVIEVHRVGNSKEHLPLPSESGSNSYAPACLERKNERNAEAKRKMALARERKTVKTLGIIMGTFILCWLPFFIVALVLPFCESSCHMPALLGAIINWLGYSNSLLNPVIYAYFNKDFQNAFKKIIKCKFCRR
As to the kind of experiment: Binding affinity towards 5-hydroxytryptamine 1A receptor of rat hippocampus using [3H]-8-hydroxy-2-(di-n-propylamine) tetralin (8-OH-DPAT) as a radioligand. Format: tissue-based.

For experiment [4], the target named is 5-hydroxytryptamine receptor 1B (Rattus norvegicus, UniProt P28564). The experiment in a line: Binding affinity towards 5-hydroxytryptamine 1B receptor using [3H]5-HT as radioligand.
Experiment [5] addresses Serotonin 2 (5-HT2) receptor (Rattus norvegicus, UniProt P30994+P08909+P14842). As to the kind of experiment: Binding affinity towards 5-hydroxytryptamine 2 receptor using [3H]DOB as. Type of experiment: protein assay. In a few lines:
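[3H]DOB at 0.4 nM on 15 mg homogenized rat frontal cortex; nonspecific binding set with 1 μM cinanserin.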

In the next experiment the target is Adrenergic receptor beta (Rattus norvegicus, UniProt P18090+P10608+P26255). The experiment in a line: Binding affinity towards beta adrenergic receptor using [3H]DHA as radioligand. Type of experiment: protein assay. In a few lines:
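Homogenized rat frontal cortex (5 mg) labelled with 1 nM [3H]DHA; 1 μM propranolol for nonspecific binding.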

The target in experiment [6] is T3, 5-hydroxytryptamine receptor 2C (Rattus norvegicus, UniProt P08909).
T3 sequence (P08909 whole entry): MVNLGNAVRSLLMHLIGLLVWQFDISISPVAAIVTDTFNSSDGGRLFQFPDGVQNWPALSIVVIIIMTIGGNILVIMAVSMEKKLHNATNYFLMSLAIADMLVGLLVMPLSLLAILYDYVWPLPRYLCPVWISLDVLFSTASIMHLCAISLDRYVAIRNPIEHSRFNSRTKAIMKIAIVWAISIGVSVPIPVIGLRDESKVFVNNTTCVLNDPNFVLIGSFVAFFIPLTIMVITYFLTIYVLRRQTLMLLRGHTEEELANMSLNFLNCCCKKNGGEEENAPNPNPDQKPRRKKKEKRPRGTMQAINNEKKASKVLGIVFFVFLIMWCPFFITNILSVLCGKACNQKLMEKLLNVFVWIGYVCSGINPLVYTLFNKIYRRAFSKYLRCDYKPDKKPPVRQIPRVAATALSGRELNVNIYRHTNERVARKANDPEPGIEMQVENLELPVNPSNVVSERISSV
The experiment in a line: Binding affinity towards 5-hydroxytryptamine 1C receptor using [3H]mesulergine as radioligand. In a few lines: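 Homogenized rat frontal cortex (10 mg) with 1.0 nM [3H]mesulergine plus 10 nM spiperone; 10 μM 5-HT defined nonspecific binding.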

The target in the next experiment is D(2) dopamine receptor (Bos taurus, UniProt P20288). The experiment in a line: Binding affinity towards D2-dopaminergic receptor using [3H]NMSP as radioligand. In a few lines:
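Calf caudate (2 mg) with 1 nM [3H]NMSP in 140 mM NaCl; nonspecific binding defined by 10 μM sulpiride.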

A further experiment deals with D(1A) dopamine receptor (Rattus norvegicus, UniProt P18901). As to the kind of experiment: Binding affinity towards Dopamine receptor D1 using [3H]SCH-23390 as radioligand. In a few lines:
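Homogenized rat striatum (2 mg), 1 nM [3H]SCH-23390 with 20 nM ketanserin added; 1 μM SCH-23390 defined nonspecific binding.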

Chain of D(1A) dopamine receptor (P18901 whole entry): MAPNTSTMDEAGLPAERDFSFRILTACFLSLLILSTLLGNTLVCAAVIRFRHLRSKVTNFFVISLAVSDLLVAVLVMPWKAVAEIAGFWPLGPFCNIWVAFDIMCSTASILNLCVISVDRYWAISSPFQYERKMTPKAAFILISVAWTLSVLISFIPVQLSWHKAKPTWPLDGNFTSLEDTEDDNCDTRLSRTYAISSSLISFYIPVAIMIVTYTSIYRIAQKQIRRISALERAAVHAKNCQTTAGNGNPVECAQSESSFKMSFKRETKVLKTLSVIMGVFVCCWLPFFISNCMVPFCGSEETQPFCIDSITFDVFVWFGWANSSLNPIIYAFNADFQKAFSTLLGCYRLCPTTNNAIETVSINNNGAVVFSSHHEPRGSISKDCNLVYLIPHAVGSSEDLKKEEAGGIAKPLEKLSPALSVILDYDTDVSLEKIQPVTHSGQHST
Chain of 5-hydroxytryptamine receptor 1B (P28564 whole entry): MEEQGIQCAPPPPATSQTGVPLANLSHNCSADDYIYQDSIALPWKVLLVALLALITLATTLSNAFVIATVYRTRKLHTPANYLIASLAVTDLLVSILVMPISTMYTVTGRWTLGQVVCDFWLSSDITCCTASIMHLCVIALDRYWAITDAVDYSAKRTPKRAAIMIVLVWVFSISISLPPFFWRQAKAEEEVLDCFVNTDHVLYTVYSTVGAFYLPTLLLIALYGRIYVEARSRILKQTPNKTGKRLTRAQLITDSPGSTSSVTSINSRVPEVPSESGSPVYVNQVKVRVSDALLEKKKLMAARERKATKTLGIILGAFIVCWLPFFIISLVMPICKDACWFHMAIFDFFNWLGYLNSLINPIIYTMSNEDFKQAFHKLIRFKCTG
Chain of D(2) dopamine receptor (P20288 whole entry): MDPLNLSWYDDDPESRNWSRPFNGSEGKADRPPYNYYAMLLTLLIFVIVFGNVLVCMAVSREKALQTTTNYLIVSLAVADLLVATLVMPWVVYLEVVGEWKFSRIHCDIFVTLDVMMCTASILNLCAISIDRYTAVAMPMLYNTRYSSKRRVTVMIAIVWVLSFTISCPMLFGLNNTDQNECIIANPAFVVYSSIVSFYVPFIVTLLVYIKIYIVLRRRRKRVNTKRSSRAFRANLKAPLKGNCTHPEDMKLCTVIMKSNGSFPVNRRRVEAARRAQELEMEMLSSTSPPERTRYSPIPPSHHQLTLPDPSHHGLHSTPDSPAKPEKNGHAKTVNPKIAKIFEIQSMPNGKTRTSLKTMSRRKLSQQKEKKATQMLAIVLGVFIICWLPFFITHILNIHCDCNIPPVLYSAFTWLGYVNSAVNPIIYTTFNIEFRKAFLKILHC

`O=C1c2ccccc2C(=O)N1CCCCN1CCN(c2cccc3ccccc23)CC1`: the Ki (in general, the equilibrium dissociation constant of an inhibitor or competing ligand from its target) in experiment [1] is 22 nM. The Selectivity in experiment [2] is 22.
As to `COc1ccc(OC)c(N2CCN(CCCCN3C(=O)c4ccccc4C3=O)CC2)c1`, the figures for the Ki in experiment [3] and in [1] were 22 nM and 15 nM, respectively. In addition, the Selectivity in experiment [2] came out at 0.7.
Taken in the same sequence, the figures for `O=C(NCCCCN1CCN(c2cccc3ccccc23)CC1)C12C[C@H]3C[C@@H](C1)C[C@@H](C2)C3` were 0.7 nM, 109 nM and 156.
For `COc1ccccc1N1CCN(CCCCNC(=O)c2ccc([N+](=O)[O-])cc2)CC1`, in that order: 4.4 nM, 14 nM and 3.
As for `CC(=O)Nc1ccc(N2CCN(CCCCN3C(=O)c4ccccc4C3=O)CC2)cc1`, the Ki in experiment [3] worked out at 213 nM; in experiment [1], 10000 nM.
As to `O=C1c2ccccc2C(=O)N1CCCCN1CCN(c2ccc([N+](=O)[O-])cc2)CC1`, the Ki turned out to be 1000 nM in [3] and 378 nM in experiment [1]. Moreover, in experiment [2], the Selectivity was 0.4.
Taken in the same sequence, the figures for `COc1ccccc1N1CCN(CCCCNC(=O)C(C)(C)C)CC1` were 1 nM, 74 nM and 74.
`COc1ccccc1N1CCN(CCCCNC(=O)CCCc2ccccc2)CC1` came in with a Ki in experiment [1] of 84 nM. Further, the Selectivity in experiment [2] is 7.
Turning to `CCCCC(=O)NCCCCN1CCN(c2ccccc2OC)CC1`, the Ki in [3] stood at 7.5 nM; in experiment [1], 84 nM. The Selectivity in experiment [2] is 11.
For `COc1ccccc1N1CCN(CCCCNC(=O)c2ccc(I)cc2)CC1`, in that order: 4 nM, 15 nM and 4.
For the compound `COc1ccccc1N1CCN(CCCCNC(=O)c2ccc(Cl)cc2)CC1`, the results for the Ki in experiment [3] and in experiment [1] were 3.6 nM and 23 nM, respectively. Moreover, the Selectivity in experiment [2] was 6.
For `COc1ccccc1N1CCN(CCCCNC(=O)C23C[C@H]4C[C@@H](C2)C[C@@H](C3)C4)CC1`, the Ki in [3] stood at 0.4 nM; in [1], 64 nM; in experiment [4], 890 nM; in [5] it was 34 nM; at Adrenergic receptor beta, 1020 nM; in experiment [6], 225 nM. The Ki on D(2) dopamine receptor is 2.7 nM; at D(1A) dopamine receptor, more than 1000 nM.
Turning to `O=C1c2ccccc2C(=O)N1CCCCN1CCN(c2ccccc2[N+](=O)[O-])CC1`, the Ki amounted to 4 nM in experiment [3] and 25 nM in experiment [1]. In addition, the Selectivity in experiment [2] turned out to be 6.
Taken in the same sequence, the figures for `COc1ccccc1N1CCN(CCCCNC(=O)c2ccc(N)cc2)CC1` were 6.3 nM, 23 nM and 4.
Regarding `COc1ccccc1N1CCN(CCCCNC(=O)c2ccc(Cl)c(Cl)c2)CC1`, the figures for the Ki in experiment [3] and in [1] were 2 nM and 21 nM, respectively. In addition, the Selectivity in [2] was 11.
Taken in the same sequence, the figures for `COc1ccccc1N1CCN(CCCCNC(=O)c2ccc(O)cc2)CC1` were 5.4 nM, 17 nM and 3.
